Activity calls are given as the source filed them. No cut-off for these calls is given here.
Legend:
[1] = Induction of DNA adduct formation (unknown origin) using guanosine in presence of glacial acetic acid at 75 degC incubated for 12 hrs by TLC method
Outline: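 Model reaction of compound with guanosine in glacial acetic acid at 75 °C, heated up to 12 h; adduct sought by TLC and LCMS.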

HEK293 [2] = test: Induction of cell cycle arrest in HEK293 cells assessed as accumulation at G2/M phase at 10 uM after 48 hrs by propidium iodide staining based flow cytometry (reference value: 2.63 +/- 0.7%); format: functional, Homo sapiens
HEK293 [3] = test: Induction of cell cycle arrest in HEK293 cells assessed as accumulation at S phase at 20 uM after 48 hrs by propidium iodide staining based flow cytometry (reference value: 19.9 +/- 0.5%); format: functional, Homo sapiens
HEK293 [4] = test: Induction of cell death in HEK293 cells at 15 to 20 uM after 48 hrs by DAPI staining based fluorescence microscopy; format: functional; details: Homo sapiens
HEK293 [5] = test: Reduction in NFkappaB expression in p53 deficient HEK293 cells at LC50 level after 48 hrs by Western blot method; format: functional, cell-based; details: Homo sapiens
HEK293 [6] = test: Induction of apoptosis in HEK293 cells at 5 to 20 uM after 48 hrs by DAPI staining based fluorescence microscopy; format: functional, cell-based; details: Homo sapiens
HEK293 [7] = test: Increase in Bax expression in HEK293 cells at LC50 level after 48 hrs by Western blot method; format: functional, cell-based; details: Homo sapiens
[8] = Cytotoxicity against human MCF10A cells after 48 hrs by MTT assay; format: cell-based; details: mcf-10a
Outline: (§1)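 Cells seeded at 10,000 per well and exposed to increasing compound concentrations for 48 h. After a PBS wash, MTT (2.5 mg/mL) was added for 6 h at 37 °C, then detergent (10% NP-40, 4 mM HCl), and absorbance was read at 570 nm. LC50 is the concentration causing 50% cell death. Values are means of three independent experiments.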

Calf thymus DNA [9] = test: Binding affinity to calf thymus DNA assessed as reduction of DNA absorption band at 260 nanometer at 3.33 to 20 uM after 2 hrs by UV-visible absorption spectroscopy; format: nucleic-acid assay; details: Bos taurus
Outline: (§2)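 CT-DNA at fixed […] in 50 mM Tris-HCl/NaCl pH 7.5, incubated with compound for 2 h at 37 °C, scanned 200–400 nm after dilution. Spectra normalized at 230 nm. Fraction bound q from absorbance near 260 nm; Boltzmann fit, Kb as reciprocal of half-saturation concentration.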

HEK293 [10] = test: Induction of apoptosis in HEK293 cells at 20 uM after 48 hrs by propidium iodide staining based flow cytometry (reference value: 24.26 +/- 0.8%); format: functional, Homo sapiens
MCF7 = test: Cytotoxicity against human MCF7 cells after 48 hrs by MTT assay; format: functional; details: MCF7, 48 h, read-out: LC50 (the source's name); outline: as §1
HEK293 [11] = test: Induction of cell cycle arrest in HEK293 cells assessed as accumulation at G2/M phase at 15 uM after 48 hrs by propidium iodide staining based flow cytometry (reference value: 2.63 +/- 0.7%); format: functional, Homo sapiens
HEK293 [12] = test: Induction of apoptosis in HEK293 cells at 10 uM after 48 hrs by propidium iodide staining based flow cytometry (reference value: 24.26 +/- 0.8%); format: functional, Homo sapiens
[13] = Retention time of the compound by HPLC method; format: physicochemical
Calf thymus DNA [14] = test: Binding affinity to calf thymus DNA at 3.33 to 20 uM after 2 hrs by UV-visible absorption spectroscopy; format: nucleic-acid assay; details: Bos taurus; outline: as §2
HEK293 [15] = test: Induction of cell cycle arrest in HEK293 cells assessed as accumulation at G1 phase at 15 uM after 48 hrs by propidium iodide staining based flow cytometry (reference value: 53.21 +/- 0.8%); format: functional, Homo sapiens
[16] = molecular target: T1, Nuclear factor NF-kappa-B complex (Homo sapiens) (UniProt Q00653+P19838+Q04206); test: Inhibition of NFkappaB (unknown origin) expressed in HEK293 cells assessed as reduction in transcriptional activity after 48 hrs by luciferase reporter gene assay; format: cell-based
Outline: (§3)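 HEK-293 at 70% confluence transfected by calcium phosphate with NF-kB luciferase ([…]) and b-Gal ([…]) plasmids, 6–8 h, then fresh serum medium 12 h; treated 48 h, lysed, luciferase read and normalized to b-galactosidase. Three independent experiments.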

HEK293 [17] = test: Induction of apoptosis in HEK293 cells assessed as apoptotic nuclei formation at 5 uM after 48 hrs by DAPI staining based fluorescence microscopy; format: functional, cell-based; details: Homo sapiens
HEK293 [18] = test: Induction of apoptosis in HEK293 cells at 20 uM after 48 hrs by propidium iodide staining based flow cytometry relative to untreated control; format: functional, Homo sapiens
HEK293 [19] = test: Increase in caspase-3 expression in HEK293 cells at LC50 level after 48 hrs by immunocytochemistry; format: functional, cell-based; details: Homo sapiens
Vero = test: Cytotoxicity against african green monkey Vero cells after 48 hrs by MTT assay; format: cell-based; details: chlorocebus sabaeus; outline: as §1
[20] = Hydrolysis half life in pH 7.4 PBS buffer assessed as andrographolide formation by HPLC method; format: physicochemical
HEK293 [21] = test: Induction of cell cycle arrest in HEK293 cells assessed as accumulation at S phase at 5 uM after 48 hrs by propidium iodide staining based flow cytometry (reference value: 19.9 +/- 0.5%); format: functional, Homo sapiens
HEK293 [22] = test: Increase in Bax expression in p53 deficient HEK293 cells at LC50 level after 48 hrs by Western blot method; format: functional, cell-based; details: Homo sapiens
HEK293 [23] = test: Induction of apoptosis in HEK293 cells at 5 uM after 48 hrs by propidium iodide staining based flow cytometry (reference value: 24.26 +/- 0.8%); format: functional, Homo sapiens
HEK293 [24] = test: Increase in p53 expression in HEK293 cells at LC50 level after 48 hrs by Western blot method; format: functional, cell-based; details: Homo sapiens
[25] = Binding affinity to GC-28 DNA (unknown origin) minor groove by DAPI staining based spectrophotometry
Outline: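 DAPI–DNA complex fluorescence read at 460 nm emission band; test compound added to the preformed complex and loss of fluorescence followed.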

HEK293 [26] = test: Induction of cell cycle arrest in HEK293 cells assessed as accumulation at S phase at 10 uM after 48 hrs by propidium iodide staining based flow cytometry (reference value: 19.9 +/- 0.5%); format: functional, Homo sapiens
HEK293 [27] = test: Induction of cell cycle arrest in HEK293 cells assessed as accumulation at G1 phase at 5 uM after 48 hrs by propidium iodide staining based flow cytometry (reference value: 53.21 +/- 0.8%); format: functional, Homo sapiens
HEK293 [28] = test: Reduction in NFkappaB expression in HEK293 cells at LC50 level after 48 hrs by Western blot method; format: functional, cell-based; details: Homo sapiens
HEK293 [29] = test: Induction of cell cycle arrest in HEK293 cells assessed as accumulation at G1 phase at 10 uM after 48 hrs by propidium iodide staining based flow cytometry (reference value: 53.21 +/- 0.8%); format: functional, Homo sapiens
HEK293 [30] = test: Increase in p53 expression in p53 deficient HEK293 cells at LC50 level after 48 hrs by Western blot method; format: functional, cell-based; details: Homo sapiens
[31] = molecular target: T1, Nuclear factor NF-kappa-B complex (Homo sapiens); test: Inhibition of NFkappaB (unknown origin) expressed in HEK293 cells assessed as reduction in transcriptional activity at 5 uM after 48 hrs by luciferase reporter gene assay; format: cell-based; outline: as §3
HEK293 [32] = test: Induction of cell cycle arrest in HEK293 cells assessed as accumulation at G1 phase at 20 uM after 48 hrs by propidium iodide staining based flow cytometry (reference value: 53.21 +/- 0.8%); format: functional, Homo sapiens

T1 sequence (P19838 whole entry, looked up): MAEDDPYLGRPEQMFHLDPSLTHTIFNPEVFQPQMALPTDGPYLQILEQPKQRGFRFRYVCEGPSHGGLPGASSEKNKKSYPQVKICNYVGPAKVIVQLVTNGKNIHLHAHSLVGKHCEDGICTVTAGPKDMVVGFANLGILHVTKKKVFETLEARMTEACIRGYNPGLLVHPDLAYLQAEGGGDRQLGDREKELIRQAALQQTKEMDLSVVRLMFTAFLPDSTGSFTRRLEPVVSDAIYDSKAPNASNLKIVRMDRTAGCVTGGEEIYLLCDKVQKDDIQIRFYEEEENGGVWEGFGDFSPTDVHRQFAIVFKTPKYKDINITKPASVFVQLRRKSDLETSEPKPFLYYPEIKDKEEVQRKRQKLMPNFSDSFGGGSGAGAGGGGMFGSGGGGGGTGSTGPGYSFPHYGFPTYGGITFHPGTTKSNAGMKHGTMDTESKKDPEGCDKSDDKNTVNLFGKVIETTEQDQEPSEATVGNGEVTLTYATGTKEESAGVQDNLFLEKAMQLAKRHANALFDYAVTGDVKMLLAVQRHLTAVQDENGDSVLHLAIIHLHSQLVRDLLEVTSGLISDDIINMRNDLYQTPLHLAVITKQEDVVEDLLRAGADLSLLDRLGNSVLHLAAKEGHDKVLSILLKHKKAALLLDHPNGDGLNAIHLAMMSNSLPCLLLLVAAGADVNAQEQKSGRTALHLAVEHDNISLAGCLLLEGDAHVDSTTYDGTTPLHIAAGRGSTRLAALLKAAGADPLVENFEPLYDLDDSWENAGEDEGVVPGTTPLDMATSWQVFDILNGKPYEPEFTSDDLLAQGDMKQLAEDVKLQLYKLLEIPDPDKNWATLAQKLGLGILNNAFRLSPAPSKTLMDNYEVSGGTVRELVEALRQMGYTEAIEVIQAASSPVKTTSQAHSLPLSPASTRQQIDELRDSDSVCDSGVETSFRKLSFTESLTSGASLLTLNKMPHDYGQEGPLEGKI
T1 sequence (Q00653 whole entry, looked up): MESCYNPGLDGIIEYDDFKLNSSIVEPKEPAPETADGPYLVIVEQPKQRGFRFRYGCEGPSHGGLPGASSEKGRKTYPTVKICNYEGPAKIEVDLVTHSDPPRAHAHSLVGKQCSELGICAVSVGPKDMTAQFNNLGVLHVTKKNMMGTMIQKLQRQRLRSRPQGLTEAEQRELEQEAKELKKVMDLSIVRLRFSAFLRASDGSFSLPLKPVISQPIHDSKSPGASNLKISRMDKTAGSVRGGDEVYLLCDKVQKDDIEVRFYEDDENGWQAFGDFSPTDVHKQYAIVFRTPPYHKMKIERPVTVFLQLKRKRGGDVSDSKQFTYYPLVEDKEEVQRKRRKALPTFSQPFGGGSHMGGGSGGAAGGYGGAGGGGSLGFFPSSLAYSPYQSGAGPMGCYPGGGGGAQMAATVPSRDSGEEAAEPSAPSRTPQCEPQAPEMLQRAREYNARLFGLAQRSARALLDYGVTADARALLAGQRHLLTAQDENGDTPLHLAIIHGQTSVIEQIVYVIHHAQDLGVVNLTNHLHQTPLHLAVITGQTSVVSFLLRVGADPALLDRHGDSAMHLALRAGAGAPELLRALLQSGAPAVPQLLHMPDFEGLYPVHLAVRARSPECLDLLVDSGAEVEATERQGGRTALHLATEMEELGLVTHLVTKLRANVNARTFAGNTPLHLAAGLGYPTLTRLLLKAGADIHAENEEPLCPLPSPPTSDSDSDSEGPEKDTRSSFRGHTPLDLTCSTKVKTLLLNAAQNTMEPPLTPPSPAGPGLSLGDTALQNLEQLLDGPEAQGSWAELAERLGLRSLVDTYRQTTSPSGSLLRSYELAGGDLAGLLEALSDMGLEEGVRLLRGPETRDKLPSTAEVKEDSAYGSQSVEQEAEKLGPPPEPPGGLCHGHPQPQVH
T1 sequence (Q04206 whole entry, looked up): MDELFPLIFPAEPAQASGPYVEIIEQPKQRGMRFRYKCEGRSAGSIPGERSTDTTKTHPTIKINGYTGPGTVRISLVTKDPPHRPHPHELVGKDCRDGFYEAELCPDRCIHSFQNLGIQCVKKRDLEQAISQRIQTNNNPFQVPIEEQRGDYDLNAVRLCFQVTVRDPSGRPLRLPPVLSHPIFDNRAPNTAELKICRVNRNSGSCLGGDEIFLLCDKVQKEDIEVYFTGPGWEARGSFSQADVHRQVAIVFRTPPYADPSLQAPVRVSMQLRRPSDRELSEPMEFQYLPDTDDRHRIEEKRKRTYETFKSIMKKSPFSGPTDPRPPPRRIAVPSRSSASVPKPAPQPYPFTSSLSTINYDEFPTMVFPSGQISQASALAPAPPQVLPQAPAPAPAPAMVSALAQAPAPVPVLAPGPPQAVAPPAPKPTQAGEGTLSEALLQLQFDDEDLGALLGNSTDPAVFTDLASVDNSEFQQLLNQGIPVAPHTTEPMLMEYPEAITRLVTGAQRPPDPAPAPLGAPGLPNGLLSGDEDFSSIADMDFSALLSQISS

With `C=C1CC[C@@H]2[C@](C)(CO)[C@H](O)CC[C@@]2(C)[C@@H]1C/C=C1/C(=O)OC[C@H]1OC(=O)CI` the Activity [1] was “inactive”, the Activity (HEK293 [2]) was 2.74% and the Activity (HEK293 [3]) was 1.66%. The Activity (HEK293 [4]) was “Active”, the Activity (HEK293 [5]) was “inactive” and the Activity (HEK293 [6]) was “Dose-dependent effect”. The Activity (HEK293 [7]) was “Active”, the LC50 [8] was greater than 40 µM and the Activity (Calf thymus DNA [9]) was “Active”. It also gave an Activity (HEK293 [10]) of 89.69%, a CC50 (MCF7) of 6 µM and an Activity (HEK293 [11]) of 1.28%. It also gave an Activity (HEK293 [12]) of 74.03%, a Retention_time [13] of 26.9 min and a Kb (Calf thymus DNA [14]) of 2.5 ×10⁵ /M. For the same compound, the Activity (HEK293 [15]) was 14.8%, the inhibition [16] was “Dose-dependent effect” and the Activity (HEK293 [17]) was “Active”. The “fold change (FC)” value (HEK293 [18]) was greater than 5, the Activity (HEK293 [19]) was “Active” and the LC50 (Vero) was 45 µM. The t1/2 [20] was 35 min, the Activity (HEK293 [21]) was 9.21% and the Activity (HEK293 [22]) was “inactive”. The Activity (HEK293 [23]) was 43.09%, the Activity (HEK293 [24]) was “Active” and the Activity [25] was “Active”. For the same compound, the Activity (HEK293 [26]) was 7.57%, the Activity (HEK293 [27]) was 24.77% and the Activity (HEK293 [28]) was “Active”. The Activity (HEK293 [29]) was 15.6%, the Activity (HEK293 [30]) was “inactive” and the fold change (FC) [31] was 5. For the same compound, the Activity (HEK293 [32]) was 7.96%.
